From PubChem BioAssay
RBBP9 inh – inhibitors of human serine hydrolase RBBP9; O75884; recombinant RBBP9, FP-Rh probe fluorescence polarization; inhibition, % at 7.94 µM; 220,000 compounds, 0.2% hits;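 active means inhibition above the campaign mean of all tested compounds plus 3 SD, cut at about 14% in these data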;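 further: plate controls were DMSO wells with RBBP9 for no effect and wells lacking RBBP9 protein for full effect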
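Test system: recombinant human RBBP9. Quantity: 2.5 µM RBBP9 dispensing solution, before mixing. Detection: FP readout at 525/598 nm. Reagent: Serine-hydrolase probe FP-Rh, 375 nM pre-mixing. Measure: % inhibition. Control set: DMSO-treated enzyme wells and wells lacking RBBP9. Buffer or medium: Tris-NaCl-Pluronic buffer, pH 8.0. Times: preincubation 30 min plus labeling 45 min at 25 °C.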
14-3-3 Bad PPI – disrupts binding of bovine 14-3-3 zeta to phospho-Bad peptide; inhibition, % at 21.7 µM; P63103; AID 781; TR-FRET 14-3-3zeta/Dy647-pBad peptide displacement, 1 h; 220,000 compounds, 0.71% hits;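 active means inhibition above about 70%, limit read from the data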;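 further: 0% = full 14-3-3 plus peptide FRET controls and 100% = background without 14-3-3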
Target sequence (P63103 whole entry, looked up): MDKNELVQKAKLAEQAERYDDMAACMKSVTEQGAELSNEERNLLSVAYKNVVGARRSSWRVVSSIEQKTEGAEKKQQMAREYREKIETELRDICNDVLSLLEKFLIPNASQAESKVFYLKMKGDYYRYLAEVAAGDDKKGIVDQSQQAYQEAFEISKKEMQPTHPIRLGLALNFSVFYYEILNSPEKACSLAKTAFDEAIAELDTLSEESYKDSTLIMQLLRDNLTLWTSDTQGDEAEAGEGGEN
Wee1 stabilizer – blocks degradation of human Wee1 kinase; P30291; HeLa Luc-Wee1K328M stability, luciferase luminescence; 100% = proteasome inhibitor MG132 effect; reporter increase, % at 5 µM; 220,000 compounds, 1.2% hits; AID 1321;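 active means activation above the mean of all tested compounds plus 3 SD, set per screening run, cut at about 8.8% in these data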;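 further: cells exposed to compound for 20 h before luminescence read; 0% = DMSO alone and 100% = MG132 at 30 µM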
eIF4E 4G PPI – eIF4E/eIF4G interaction inhibition in translation initiation | AID 782 | inhibition, % at 21.7 µM | 220,000 compounds, 0.37% hits | TR-FRET eIF4E-eIF4GI(517-606) binding, 2 h | P63073+Q04637;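 further: 0% = full FRET control wells and 100% = background wells lacking eIF4GI fragment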
p47phox inh – p47phox (human) inhibition. P14598. p47phox/p22phox peptide binding, fluorescence polarization, 2 h. inhibition, % at 24.7 µM. 220,000 compounds, 0.53% hits. AID 1274;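 further: 0% = p47phox with labelled peptide and 100% = labelled peptide alone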
Target sequence (P14598 whole entry, looked up): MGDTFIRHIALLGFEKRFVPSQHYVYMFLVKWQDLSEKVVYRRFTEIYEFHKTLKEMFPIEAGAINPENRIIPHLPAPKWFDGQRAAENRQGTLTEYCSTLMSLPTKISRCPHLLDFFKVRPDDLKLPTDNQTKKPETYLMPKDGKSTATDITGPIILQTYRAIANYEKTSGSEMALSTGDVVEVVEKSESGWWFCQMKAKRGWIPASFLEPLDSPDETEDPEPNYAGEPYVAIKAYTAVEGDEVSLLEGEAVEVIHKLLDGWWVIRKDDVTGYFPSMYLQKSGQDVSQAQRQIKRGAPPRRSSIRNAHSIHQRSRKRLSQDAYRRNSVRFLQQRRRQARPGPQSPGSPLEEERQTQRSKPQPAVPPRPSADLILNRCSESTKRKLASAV
Wee1 degr conf – confirmation of human Wee1 degradation inhibitors; shares compounds with Wee1 stabilizer; HeLa Luc-Wee1K328M degradation, luminescence; vehicle 0%, proteasome-blocked wells 100%; activation, % at 5 µM; 1,100 compounds, 4% hits; in the data active means activation above about 8.9%
* marks the source's active call; other numbers are inactive results; · = no result shown. This is a sample that favours compounds with a hit; in the whole collection about 2.8% have one here.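 How the source made its calls, unless noted: active means inhibition above about 30% (limit read from the data); inactive means the rest.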

SMILES	RBBP9 inh	14-3-3 Bad PPI	Wee1 stabilizer	eIF4E 4G PPI	p47phox inh	Wee1 degr conf
Cc1ccc2nc(-c3ccc(NC(=S)NC4CC(C)(C)NC(C)(C)C4)cc3)sc2c1	-5.2	92.5*	19.9*	20.7	22.1	3.3
CC(C)(C)n1nnnc1C(c1cccs1)N1CCCc2ccccc21 (stereo unspecified)	-2.2	13.8	-2.5	-6.2	-14.2	·
CC(=O)c1cccc(N(C(=O)CNC(=O)c2ccco2)C(C(=O)NCc2ccco2)c2ccccc2)c1 (stereo unspecified)	-4.0	-8.2	18.5*	-0.5	-1.3	-2.8
CC(O)CNc1nc2ccccc2n1CC(=O)NC12CC3CC(CC(C3)C1)C2 (stereo unspecified)	-6.3	-4.8	-1.1	1.5	-4.6	·
COC(=O)c1c(C)noc1-c1snnc1C	-1.6	-6.6	0.0	-3.2	-5.9	·
c1ccc(C2=Nc3cccnc3C(c3ccccc3)=NN2)cc1	-9.5	-4.6	-0.8	-2.8	-5.2	·
CCOc1ccc(OCC)c(NC(=O)C2CCN(S(=O)(=O)c3c(C)[nH]c(=O)[nH]c3=O)CC2)c1	-8.1	-10.7	-2.6	3.0	1.5	·
CC(=O)Nc1ccc(S(=O)(=O)NCc2ccncc2)cc1	-5.6	2.0	11.8*	-2.4	8.1	-1.5
N#Cc1cnc(SCCc2ccccc2)nc1N	-4.2	3.2	27.7*	0.3	-16.1	2.3
CN(C)CC(CCCCC(CN(C)C)C(=O)c1ccccc1)C(=O)c1ccccc1 (stereo unspecified)	-2.0	4.6	-2.8	-7.2	-11.3	·
CCOC(=O)c1sc(NC(=O)CNC(=O)Cn2cnc3sc(C)c(C)c3c2=O)nc1C	4.7	51.4	11.1*	6.9	-7.6	-2.1
CCc1cccc(C)c1NC(=O)CN(C)Cc1ccccc1F	1.3	-4.7	-0.7	15.9	16.4	·
Cc1sc2nc(CN(C(=O)NC3CCCCC3)C3CCCCC3)[nH]c(=O)c2c1C	1.5	3.3	-1.1	2.8	-11.7	·
Cc1nc(Nc2cccc(C(C)O)c2)c2nnn(Cc3ccccc3F)c2n1 (stereo unspecified)	-2.3	-0.5	-0.5	2.0	-0.9	·
COc1ccc(CNCCNC(=O)c2cccs2)c(OC)c1OC	-7.5	25.3	12.3*	2.7	-3.0	-1.4
COc1cc(NC(=O)Cn2ccsc2=N)cc(OC)c1	-3.4	11.4	13.0*	2.0	3.5	-1.5
CC(C)(C)Sc1ccccc1S(=O)(=O)C(C)(C)C	1.4	0.9	13.1*	6.8	1.6	-1.7
N#C/C(=C\c1ccc(OC(F)F)cc1)C(=O)N1CCCCC1	-2.4	0.1	14.8*	-3.2	-11.8	0.3
Cc1c(C2C(C#N)=C(N)OC3=C2C(=O)CCC3)cnn1C (stereo unspecified)	-4.0	60.4	-5.3	-9.9	-0.8	·
Cc1[nH]n(-c2ccccc2)c(=O)c1CCOC(=O)c1cccc(C(F)(F)F)c1	-4.4	-5.5	-0.1	-1.4	-0.5	·
CC(=O)c1c(COC(=O)c2ccc(C)cc2)nc2ccccc2[n+]1[O-]	-6.3	-11.6	16.4*	1.1	-1.2	-1.0
CCOc1ccc(N2C(=O)CC(NCC3CCCO3)C2=O)cc1 (stereo unspecified)	7.1	-2.6	-0.5	5.3	-0.6	·
CN(CCOc1ccccc1)S(=O)(=O)c1ccc2oc3ccccc3c2c1	-3.4	2.5	-3.2	-2.7	-9.7	·
Cc1ccc(CN2CCN(Cc3cccc4nccnc34)CC2CCO)cc1 (stereo unspecified)	-7.0	-8.5	-0.4	1.3	0.6	·
Cc1ccccc1NC(=O)NC(N)=O	-8.5	-8.2	14.1*	-3.6	-1.9	-1.7
SMILES	RBBP9 inh	14-3-3 Bad PPI	Wee1 stabilizer	eIF4E 4G PPI	p47phox inh	Wee1 degr conf
CS(=O)(=O)Nc1ccccc1C(=O)Nc1cc(Cl)cc(Cl)c1	7.7	19.3	-2.3	1.2	-8.8	·
CCN(CC)CCn1c(NC(=O)c2ccc(C(F)(F)F)cc2)nc2ccccc21	1.3	-9.9	12.9*	0.1	3.1	0.4
O=C1CSC(c2cccc([N+](=O)[O-])c2)N1c1ccc(O)cc1 (stereo unspecified)	-8.0	-14.6	-2.0	-1.2	-13.5	·
COc1cc(/C=N/Nc2nc(=O)[nH]nc2C)ccc1O	-10.3	-6.6	17.3*	-3.2	-9.0	-3.1
C/C(=N\N=c1/sc2ccccc2n1C)c1ccc(N2CCOCC2)cc1	-2.5	-9.3	13.8*	11.9	-12.4	1.1
O=C(CO/N=C1\CCCc2nonc21)Nc1ccc(Br)cc1	4.3	-9.8	11.6*	5.4	-22.4	7.2
Cc1ccc(C)c(S(=O)(=O)Nc2nc(C)c(C(=O)Nc3ccccc3)s2)c1	-10.3	4.5	13.6*	-1.6	-23.2	2.2
CC1(C)CC(=O)C2=C(C1)N=C1SCCC(=O)N1C2c1cccc([N+](=O)[O-])c1 (stereo unspecified)	4.7	-0.7	12.1*	1.0	-3.6	-0.4
COc1cc([N+](=O)[O-])ccc1NC(=O)CCCOc1cc(C)ccc1C	-4.8	1.1	13.4*	1.7	-18.4	-0.4
COc1ccc(C)cc1NS(=O)(=O)c1cn(C)nc1C	-6.2	-11.8	4.8	1.5	1.4	·
Cc1ccc(NC(=S)NCCc2c[nH]c3ccccc23)c(C)c1	3.4	-0.4	4.0	1.3	-3.4	·
Cc1cc(/C=N/NC(=O)COc2cccc3cccnc23)c(C)n1-c1ccc(O)cc1	-7.1	-13.5	14.1*	-3.6	-10.9	0.4
O=S(=O)(c1ccc(Oc2ncnc3scc(-c4ccccc4)c23)cc1)N1CCOCC1	-10.8	-22.5	18.5*	-0.7	-34.9	0.0
CNS(=O)(=O)c1cccc(C(=O)OCC(=O)Nc2ccc(Cl)cn2)c1	0.7	1.4	12.0*	0.4	-17.4	1.5
CN1CCN(C(=O)C2CC(c3c(F)cccc3Cl)=NO2)CC1 (stereo unspecified)	-4.1	-4.1	12.9*	-2.1	-13.0	-1.3
Cc1[nH]c2ccccc2c1/C=N/NC(=O)CNC(=O)c1ccc2c(c1)OCCO2	-8.0	-3.1	4.3	0.2	-22.0	·
CC(=O)c1ccc(NC(=O)c2cnn3c(C(F)F)cc(C4CC4)nc23)cc1	8.0	·	-1.1	·	·	·
C#CCOc1c(Br)cc(/C=N\NC(=O)CN2CCOCC2)cc1OCC	-2.4	-1.7	-0.1	4.4	-5.6	·
O=c1c(C/C=C/c2ccccc2)c(O)ccn1CCc1c[nH]c2ccccc12	-0.5	-13.1	-1.4	-0.3	-30.9	·
Cc1ccc2nc(-c3ccc(NC(=S)NC(=O)C(C)C)cc3)sc2c1	2.0	-3.9	0.8	-19.8	-67.4	·
Cc1cccc(NC(=S)NCC(c2cccnc2)N(C)C)c1C (stereo unspecified)	-8.7	-7.7	-0.3	2.0	-35.2	·
O=C(COc1ccc2c(c1)CCC2)N1CCN(c2cccc(C(F)(F)F)c2)CC1	9.6	-30.1	6.2	2.4	-7.7	·
O=S(=O)(C/C(=C/CO)S(=O)(=O)c1ccccc1)c1ccccc1	-9.1	-7.5	13.2*	0.9	-35.6	8.8*
